Reference: ChEMBL document CHEMBL1128678, “Preparation of 18F-labeled muscarinic agonist with M2 selectivity” (J Med Chem, 1995)
Values joined by “and” are separate entries in the source; they are usually repeats but may differ in a detail not shown here. Equal entries are not always repeated. Values belong to the compound of their own block, whether it stands above or below them.

How the values were obtained:
[1] = target: Muscarinic acetylcholine receptor M3 (Cavia porcellus, UniProt Q8VH26); test: In vitro binding affinity towards Muscarinic acetylcholine receptor M3 was determined by measuring its ability to displace [3H]-N-methyl- Scopolamine from guinea pig ileum; type: tissue-based
[2] = target: T1, Muscarinic acetylcholine receptor M1 (Bos taurus, UniProt Q8WMX0); test: In vitro binding affinity towards Muscarinic acetylcholine receptor M1 was determined by measuring its ability to displace [3H]pirenzepine from bovine striatal membranes; set-up: species or system Striatum, Membrane
T1 sequence (Q8WMX0 whole entry): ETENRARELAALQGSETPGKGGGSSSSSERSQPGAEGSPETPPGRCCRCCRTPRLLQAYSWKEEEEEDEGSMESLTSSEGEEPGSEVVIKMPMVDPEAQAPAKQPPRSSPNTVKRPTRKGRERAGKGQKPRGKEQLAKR
Outline: (§1)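 Displacement binding performed by NovaScreen. For M1, the tracer was [3H]pirenzepine with bovine striatal membranes. For M2, it was [3H]AF-DX 384 with rat heart membranes. Ki values in nM were calculated by LIGAND analysis.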

[3] = target: T2, Muscarinic acetylcholine receptor M2 (Rattus norvegicus, UniProt P10980); test: In vitro binding affinity towards Muscarinic acetylcholine receptor M2 was determined by measuring its ability to displace [3H]-AF-DX 384 from rat heart membranes; set-up: species or system Membrane; outline: as §1
T2 sequence (P10980 whole entry): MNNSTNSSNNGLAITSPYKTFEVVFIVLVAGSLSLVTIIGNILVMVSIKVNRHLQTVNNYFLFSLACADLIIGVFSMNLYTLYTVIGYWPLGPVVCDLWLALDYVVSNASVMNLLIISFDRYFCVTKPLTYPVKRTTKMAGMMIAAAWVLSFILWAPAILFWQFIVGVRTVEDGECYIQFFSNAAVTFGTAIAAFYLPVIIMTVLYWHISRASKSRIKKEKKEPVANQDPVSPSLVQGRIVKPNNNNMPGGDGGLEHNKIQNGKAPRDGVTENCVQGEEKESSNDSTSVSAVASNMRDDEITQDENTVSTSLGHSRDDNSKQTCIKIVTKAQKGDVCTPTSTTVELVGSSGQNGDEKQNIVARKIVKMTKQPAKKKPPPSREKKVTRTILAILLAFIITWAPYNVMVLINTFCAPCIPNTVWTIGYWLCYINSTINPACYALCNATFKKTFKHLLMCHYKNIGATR

Rattus norvegicus [4] = test: In vivo biodistribution in LT-CTX after 60 min of administration in rat; type: ADME, organism-based; conditions: 1 h
Outline: (§2)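 [18F] tracer formulated in PBS with under 10% ethanol; 15 μCi given by tail vein to Sprague-Dawley rats (200–250 g). Groups of five sacrificed at 15, 60 or 120 min. Brain dissected into 11 regions, with blood, heart, bone and lung also collected. Tissues weighed and counted, and % ID/g calculated; n = 5 or 6.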

Rattus norvegicus [5] = test: In vivo biodistribution in lung at 60 min for no inhibitor was co-injected in rat; type: ADME, organism-based; conditions: 1 h
Outline: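 [18F]tracer formulated in phosphate-buffered saline (<10% ethanol), 15 μCi injected via tail vein into Sprague-Dawley rats (200–250 g); no inhibitor co-injected. Animals sacrificed in groups of five at 60 min postinjection. Lung sample collected, weighed, counted for activity, and % ID/g calculated (n = 5 or 6).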

Rattus norvegicus [6] = test: In vivo biodistribution in heart after 15 min of administration in rat; type: ADME, organism-based; conditions: 0.25 h; outline: as §2
Rattus norvegicus [7] = test: In vivo biodistribution in MEDULL after 60 min of administration in rat; type: ADME, organism-based; conditions: 1 h; outline: as §2
Rattus norvegicus [8] = test: In vivo biodistribution in lung after 120 min of administration in rat; type: ADME, organism-based; conditions: 2 h; outline: as §2
[9] = In vivo biodistribution in bone at 60 min for no inhibitor was co-injected in rat; type: ADME, organism-based, Bone element; conditions: 1 h
[10] = In vivo biodistribution in heart after 120 min of administration.; type: ADME, organism-based; conditions: 2 h; outline: as §2
Rattus norvegicus [11] = test: In vivo biodistribution in PONS after 120 min of administration in rat; type: ADME, organism-based; conditions: 2 h; outline: as §2
Rattus norvegicus [12] = test: In vivo biodistribution in bone after 120 min of administration in rat; type: ADME, organism-based, Bone element; conditions: 2 h; outline: as §2
Rattus norvegicus [13] = test: In vivo biodistribution in MEDULL after 15 min of administration in rat; type: ADME, organism-based; conditions: 0.25 h; outline: as §2
Rattus norvegicus [14] = test: In vivo biodistribution in bone after 15 min of administration in rat; type: ADME, organism-based, Bone element; conditions: 0.25 h; outline: as §2
Rattus norvegicus [15] = test: In vivo biodistribution in LT-THAL at 60 min for no inhibitor was co-injected in rat; type: ADME, organism-based; conditions: 1 h
Rattus norvegicus [16] = test: In vivo biodistribution in bone after 60 min of administration in rat; type: ADME, organism-based, Bone element; conditions: 1 h; outline: as §2
Rattus norvegicus [17] = test: In vivo biodistribution in PONS after 60 min of administration in rat; type: ADME, organism-based; conditions: 1 h; outline: as §2
Rattus norvegicus [18] = test: In vivo biodistribution in MEDULL after 120 min of administration in rat; type: ADME, organism-based; conditions: 2 h; outline: as §2
Rattus norvegicus [19] = test: In vivo biodistribution in LT-HIPP at 60 min for no inhibitor was co-injected in rat; type: ADME, organism-based; conditions: 1 h
Rattus norvegicus [20] = test: In vivo biodistribution in LT-HIPP after 60 min of administration in rat; type: ADME, organism-based; conditions: 1 h; outline: as §2
Rattus norvegicus [21] = test: In vivo biodistribution in CBLL after 15 min of administration in rat; type: ADME, organism-based; conditions: 0.25 h; outline: as §2
Rattus norvegicus [22] = test: In vivo biodistribution in blood after 120 min of administration in rat; type: ADME, organism-based; conditions: 2 h; outline: as §2
Rattus norvegicus [23] = test: In vivo biodistribution in LT-STR at 60 min for no inhibitor was co-injected in rat; type: ADME, organism-based; conditions: 1 h
Rattus norvegicus [24] = test: In vivo biodistribution in PONS after 15 min of administration in rat; type: ADME, organism-based; conditions: 0.25 h; outline: as §2
Rattus norvegicus [25] = test: In vivo biodistribution in LT-HIPP after 15 min of administration in rat; type: ADME, organism-based; conditions: 0.25 h; outline: as §2
Rattus norvegicus [26] = test: In vivo biodistribution in lung after 60 min of administration in rat; type: ADME, organism-based; conditions: 1 h; outline: as §2
Rattus norvegicus [27] = test: In vivo biodistribution in heart at 60 min as a function of 500 nM of (R,S) -fluoromethyl QNB(inhibitor) in rat; type: ADME, organism-based; conditions: 1 h
Rattus norvegicus [28] = test: In vivo biodistribution in LT-THAL after 120 min of administration in rat; type: ADME, organism-based; conditions: 2 h; outline: as §2
Rattus norvegicus [29] = test: In vivo biodistribution in LT-HIPP after 120 min of administration in rat; type: ADME, organism-based; conditions: 2 h; outline: as §2
Rattus norvegicus [30] = test: In vivo biodistribution in blood after 60 min of administration in rat; type: ADME, organism-based; conditions: 1 h; outline: as §2
Rattus norvegicus [31] = test: In vivo biodistribution in LT-CTX at 60 min for no inhibitor was co-injected co-injected in rat; type: ADME, organism-based; conditions: 1 h
Rattus norvegicus [32] = test: In vivo biodistribution in LT-CTX after 15 min of administration in rat; type: ADME, organism-based; conditions: 0.25 h; outline: as §2
Rattus norvegicus [33] = test: In vivo biodistribution in heart after 60 min of administration in rat; type: ADME, organism-based; conditions: 1 h; outline: as §2
Rattus norvegicus [34] = test: In vivo biodistribution in CBLL after 120 min of administration in rat; type: ADME, organism-based; conditions: 2 h; outline: as §2
Rattus norvegicus [35] = test: In vivo biodistribution in LT-THAL after 60 min of administration in rat; type: ADME, organism-based; conditions: 1 h; outline: as §2
Rattus norvegicus [36] = test: In vivo biodistribution in CBLL at 60 min for no inhibitor was co-injected in rat; type: ADME, organism-based; conditions: 1 h
Rattus norvegicus [37] = test: In vivo biodistribution in heart at 60 min for no inhibitor was co-injected in rat; type: ADME, organism-based; conditions: 1 h
Rattus norvegicus [38] = test: In vivo biodistribution in blood after 15 min of administration in rat; type: ADME, organism-based; conditions: 0.25 h; outline: as §2
Rattus norvegicus [39] = test: In vivo biodistribution in lung after 15 min of administration in rat; type: ADME, organism-based; conditions: 0.25 h; outline: as §2
Rattus norvegicus [40] = test: In vivo biodistribution in LT-STR after 120 min of administration in rat; type: ADME, organism-based; conditions: 2 h; outline: as §2
Rattus norvegicus [41] = test: In vivo biodistribution in LT-CTX at 60 min for no inhibitor was co-injected in rat; type: ADME, organism-based; conditions: 1 h
Rattus norvegicus [42] = test: In vivo biodistribution in LT-STR after 15 min of administration in rat; type: ADME, organism-based; conditions: 0.25 h; outline: as §2
Rattus norvegicus [43] = test: In vivo biodistribution in LT-CTX after 120 min of administration in rat; type: ADME, organism-based; conditions: 2 h; outline: as §2
Rattus norvegicus [44] = test: In vivo biodistribution in CBLL after 60 min of administration in rat; type: ADME, organism-based; conditions: 1 h; outline: as §2
Rattus norvegicus [45] = test: In vivo biodistribution in MEDULL at 60 min for no inhibitor was co-injected in rat; type: ADME, organism-based; conditions: 1 h
Rattus norvegicus [46] = test: In vivo biodistribution in heart at 60 min as a function of 5 nM of (R,R) IQNB (inhibitor) in rat; type: ADME, organism-based; conditions: 1 h
Rattus norvegicus [47] = test: In vivo biodistribution in blood at 60 min for no inhibitor was co-injected in rat; type: ADME, organism-based; conditions: 1 h
Rattus norvegicus [48] = test: In vivo biodistribution in LT-STR after 60 min of administration in rat; type: ADME, organism-based; conditions: 1 h; outline: as §2

Chain of Muscarinic acetylcholine receptor M3 (Q8VH26 whole entry): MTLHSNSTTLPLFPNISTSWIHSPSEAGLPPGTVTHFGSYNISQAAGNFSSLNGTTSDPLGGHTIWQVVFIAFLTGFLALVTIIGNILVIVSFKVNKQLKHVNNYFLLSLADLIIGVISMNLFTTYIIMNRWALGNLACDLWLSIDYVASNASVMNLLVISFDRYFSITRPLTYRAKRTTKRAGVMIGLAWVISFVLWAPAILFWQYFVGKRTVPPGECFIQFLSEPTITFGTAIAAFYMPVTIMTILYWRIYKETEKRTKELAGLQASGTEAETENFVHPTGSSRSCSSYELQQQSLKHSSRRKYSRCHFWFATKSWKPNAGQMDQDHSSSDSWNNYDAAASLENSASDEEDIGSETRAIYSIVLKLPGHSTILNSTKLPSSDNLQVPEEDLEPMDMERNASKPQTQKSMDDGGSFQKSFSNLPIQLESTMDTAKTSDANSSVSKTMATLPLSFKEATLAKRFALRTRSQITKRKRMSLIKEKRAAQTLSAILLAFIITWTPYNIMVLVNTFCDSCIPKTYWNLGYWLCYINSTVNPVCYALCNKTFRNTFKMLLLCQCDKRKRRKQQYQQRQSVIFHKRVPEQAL

Compound: CCCSc1nsnc1C1=CCN(C)CC1
- Ki [1]: 163 nM
- Ki [2]: 23 nM
- Ki [3]: 1.5 nM

Compound: CCCCCSc1nsnc1C1=CCN(C)CC1
- Ki [1]: > 10000 nM
- Ki [2]: 36 nM
- Ki [3]: 4 nM

- Ki [1]: 160 nM
- Ki [2]: 2.3 nM
- Ki [3]: 6.3 nM
Compound: CN1CCC=C(c2nsnc2SCCCCCF)C1

- Ki [1]: 79.7 nM
- Ki [2]: 7.4 nM
- Ki [3]: 2.2 nM
Compound: CN1CCC=C(c2nsnc2SCCCF)C1

Compound: CN1CC=C(c2nsnc2SCCC[18F])CC1
- ID/g (Rattus norvegicus [4]): 0.368%
- ID/g (Rattus norvegicus [5]): 0.372%
- ID/g (Rattus norvegicus [6]): 0.324%
- ID/g (Rattus norvegicus [7]): 0.438%
- ID/g (Rattus norvegicus [8]): 0.156%
- ID/g [9]: 0.501%
- ID/g [10]: 0.096%
- ID/g (Rattus norvegicus [11]): 0.238%
- ID/g (Rattus norvegicus [12]): 0.993%
- ID/g (Rattus norvegicus [13]): 0.788%
- ID/g (Rattus norvegicus [14]): 0.225%
- ID/g (Rattus norvegicus [15]): 0.413% and 0.45% and 0.56%
- ID/g (Rattus norvegicus [16]): 0.762%
- ID/g (Rattus norvegicus [17]): 0.385%
- ID/g (Rattus norvegicus [18]): 0.226%
- ID/g (Rattus norvegicus [19]): 0.429% and 0.47% and 0.65%
- ID/g (Rattus norvegicus [20]): 0.363%
- ID/g (Rattus norvegicus [21]): 0.766%
- ID/g (Rattus norvegicus [22]): 0.1%
- ID/g (Rattus norvegicus [23]): 0.448% and 0.46% and 0.64%
- ID/g (Rattus norvegicus [24]): 0.824%
- ID/g (Rattus norvegicus [25]): 0.826%
- ID/g (Rattus norvegicus [26]): 0.261%
- ID/g (Rattus norvegicus [27]): 0.17% and 0.44% and 0.43% and 0.39% and 0.48% and 0.56% and 0.61%
- ID/g (Rattus norvegicus [28]): 0.153%
- ID/g (Rattus norvegicus [29]): 0.119%
- ID/g (Rattus norvegicus [30]): 0.124%
- ID/g (Rattus norvegicus [31]): 0.7%
- ID/g (Rattus norvegicus [32]): 1.125%
- ID/g (Rattus norvegicus [33]): 0.121%
- ID/g (Rattus norvegicus [34]): 0.154%
- ID/g (Rattus norvegicus [35]): 0.293%
- ID/g (Rattus norvegicus [36]): 0.382% and 0.44% and 0.47%
- ID/g (Rattus norvegicus [37]): 0.171%
- ID/g (Rattus norvegicus [38]): 0.181%
- ID/g (Rattus norvegicus [39]): 0.871%
- ID/g (Rattus norvegicus [40]): 0.123%
- ID/g (Rattus norvegicus [41]): 0.484% and 0.52%
- ID/g (Rattus norvegicus [42]): 0.861%
- ID/g (Rattus norvegicus [43]): 0.139%
- ID/g (Rattus norvegicus [44]): 0.285%
- ID/g (Rattus norvegicus [45]): 0.529% and 0.63% and 0.71%
- ID/g (Rattus norvegicus [46]): 0.13% and 0.43% and 0.49% and 0.46% and 0.44% and 0.54% and 0.63% and 0.42%
- ID/g (Rattus norvegicus [47]): 0.126% and 0.13% and 0.18%
- ID/g (Rattus norvegicus [48]): 0.353%

Compound: CN1CCC=C(c2nsnc2SCCF)C1
- Ki [1]: > 10000 nM
- Ki [2]: 25 nM
- Ki [3]: 1.8 nM
